Experimental findings from ChEMBL document CHEMBL4622968, “Discovery of [1,2,4]triazolo[4,3-a]pyridines as potent Smoothened inhibitors targeting the Hedgehog pathway with improved antitumor activity in vivo” (Bioorg Med Chem, 2020) are described below.

For test [1], the system named is MDA-MB-468. As to the kind of experiment: Induction of apoptosis in human MDA-MB-468 cells assessed as late apoptotic cells at 28 uM incubated for 48 hrs by annexin-V-FITC staining based flow cytometric method (reference value: 0.99 %). Format: functional.
The subject of the next test is U-251. The test can be described thus: Antiproliferation activity against human U251 cells assessed as reduction in cell viability incubated for 72 hrs by MTT assay. Format: functional, cell-based. The conditions noted are these: U-251, 72 h. In outline: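 MTT assay. Cells were plated overnight and exposed to a range of concentrations for 72 h. MTT was then added for 4 h and absorbance read at 570 nm. Inhibition% = [(control − compound)/(control − blank)] × 100. IC50 was fitted from the curves. Mean ± S.D. of 3–5 separate experiments. RPMI 1640 + 10% FBS; MCF10A in DMEM/F12 with 5% horse serum, EGF, hydrocortisone, insulin and cholera toxin.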
Background: Tetrazolium dyes change colour on reduction, which living cells bring about.

In another test the test system is MDA-MB-231. The test can be described thus: Induction of apoptosis in human MDA-MB-231 cells assessed as decrease in Bcl2 protein expression level incubated for 1 hr by Western blot analysis. Format: functional, cell-based. A general note: In western blotting, separated proteins are transferred to a membrane and probed.
The subject of test [2] is MDA-MB-468. As to the kind of experiment: Induction of cell cycle arrest in human MDA-MB-468 cells assessed as cell accumulation at S phase at 14 uM incubated for 48 hrs by propidium iodide staining-based flow cytometric analysis (reference value: 34.20 %). Format: functional. In outline:
(§1)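 Cells were seeded at 1.2×10^5 per well and treated for 48 h (MDA-MB-468: 14, 28, 56 μM). Cells were fixed in 75% ethanol at −20 °C overnight, stained with PI and analysed by flow cytometry. Mean ± S.D. of three independent experiments versus DMSO.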

Test [3] deals with MDA-MB-468. As to the kind of experiment: Induction of cell cycle arrest in human MDA-MB-468 cells assessed as cell accumulation at G0/G1 phase at 14 uM incubated for 48 hrs by propidium iodide staining-based flow cytometric analysis (reference value: 38.94 %). Format: functional. In outline: as §1

The structures appear in SMILES notation. The source made the active and inactive calls. The calls are words filed in the database; no cut-off is given here.

For orientation: IC50 means the concentration that inhibits the measured activity by half. For the compound `O=C(Nc1ccc(Cl)c(-c2nnc3c(Cl)cccn23)c1)c1ccc(Cl)nc1Cl`, the Activity in the test on MDA-MB-468 [1] is given as 14.6%; with MDA-MB-468 [2], 45%; in the test with MDA-MB-468 [3], 30.69%. Also, the half-maximal inhibitory concentration (IC50) in the test with U-251 is 85.2 µM. For the same compound, the result in the test on MDA-MB-231 was Active.
